Results on one compound are retold here after ChEMBL document CHEMBL4219238, “Design, synthesis, molecular modelling and in vitro cytotoxicity analysis of novel carbamate derivatives as inhibitors of Monoacylglycerol lipase” (Bioorg Med Chem, 2018).

For one data set, the target named is T1, Monoglyceride lipase (Mus musculus, UniProt O35678).
T1 sequence (O35678 whole entry): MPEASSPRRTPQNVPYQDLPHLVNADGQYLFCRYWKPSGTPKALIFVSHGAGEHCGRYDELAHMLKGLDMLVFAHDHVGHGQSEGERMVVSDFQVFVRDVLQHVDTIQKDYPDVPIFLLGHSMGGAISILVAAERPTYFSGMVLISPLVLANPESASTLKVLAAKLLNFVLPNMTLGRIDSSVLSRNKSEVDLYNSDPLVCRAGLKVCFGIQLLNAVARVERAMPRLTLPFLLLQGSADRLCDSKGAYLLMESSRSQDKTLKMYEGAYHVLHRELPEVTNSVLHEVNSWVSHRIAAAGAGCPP
Kind of data set: Inhibition of MAGL in mouse B16-F10 cells using 7-HRA as substrate preincubated for 60 mins followed by substrate addition measured every 2.5 mins for 2 hrs by fluorescence assay. It is filed as cell-based. The note with it: read-out: IC50.

In data set [1] the test system is B16-F10. In words: Induction of apoptosis in mouse B16F10 cells assessed as live cells at 10 uM after 48 hrs by Annexin V-FITC/propidium iodide staining based flow cytometry (reference value: 88.04%). Format: functional. For orientation: A flow cytometer gives signals particle by particle.
Data set [2] has as its system B16-F10. In words: Induction of apoptosis in mouse B16F10 cells assessed as early apoptotic cells at 75 nM after 48 hrs by Annexin V-FITC/propidium iodide staining based flow cytometry (reference value: 1.43%). Format: functional.
Data set [3] relates to B16-F10. In words: Induction of apoptosis in mouse B16F10 cells assessed as necrotic cells at 75 nM after 48 hrs by Annexin V-FITC/propidium iodide staining based flow cytometry (reference value: 5.48%). Format: functional.
Data set [4] relates to B16-F10. Kind of data set: Effect on MAGL mRNA expression in mouse B16F10 cells by RT-PCR method. It is filed as functional.
Data set [5] concerns B16-F10. In words: Effect on ABHD6 mRNA expression in mouse B16F10 cells by RT-PCR method. It is filed as functional.
Data set [6] has as its system B16-F10. In words: Effect on ABHD12 mRNA expression in mouse B16F10 cells by RT-PCR method. It is filed as functional.
Data set [7] can be described thus: Induction of apoptosis in HEK293T cells assessed as live cells at 10 uM after 48 hrs by Annexin V-FITC/propidium iodide staining based flow cytometry (reference value: 82.43%). It is filed as cell-based, HEK-293T. The note with it: human, read-out: Activity. A digest of the protocol:
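HEK293T (DMEM with 10% FBS) or MCF7 (DMEM/Ham's F-12 1:1, 10% FBS) cells treated 48 h with 10 μM compound or DMSO. Staining with Alexa Fluor 488 annexin V plus 5 μg/ml PI in HEPES/NaCl/CaCl2 binding buffer; 10,000 cells per sample read by flow cytometry; n = 3, mean ± S.E.M.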

For another data set, the system named is MCF7. In words: Induction of apoptosis in human MCF7 cells at 10 uM after 48 hrs in presence of MAGL inhibitor JZL184 by Annexin V-FITC/propidium iodide staining based flow cytometry. It is filed as functional, cell-based.
The target in data set [8] is T2, Monoglyceride lipase (Homo sapiens) (UniProt Q99685).
T2 sequence (whole entry): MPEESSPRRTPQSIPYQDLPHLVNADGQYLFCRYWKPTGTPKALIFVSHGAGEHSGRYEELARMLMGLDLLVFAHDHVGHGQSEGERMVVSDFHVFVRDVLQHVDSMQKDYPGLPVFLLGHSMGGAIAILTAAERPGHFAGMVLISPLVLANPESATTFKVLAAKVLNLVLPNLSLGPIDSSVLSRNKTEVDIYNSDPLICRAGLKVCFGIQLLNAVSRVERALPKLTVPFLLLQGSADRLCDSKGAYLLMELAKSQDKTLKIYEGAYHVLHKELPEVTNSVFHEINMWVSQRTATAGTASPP
In words: Inhibition of MAGL in human MCF7 cells at 10 uM using 7-HRA as substrate preincubated for 6 hrs followed by substrate addition by fluorescence assay. It is filed as cell-based. A digest of the protocol:
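MCF7 cells cultured 6 h with 10 μM compound or DMSO, then lysed; MAGL activity measured on total cell lysate using the 7-HRA fluorogenic assay.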

For data set [9], the target named is T3, Fatty-acid amide hydrolase 1 (Homo sapiens) (UniProt O00519).
T3 sequence (whole entry): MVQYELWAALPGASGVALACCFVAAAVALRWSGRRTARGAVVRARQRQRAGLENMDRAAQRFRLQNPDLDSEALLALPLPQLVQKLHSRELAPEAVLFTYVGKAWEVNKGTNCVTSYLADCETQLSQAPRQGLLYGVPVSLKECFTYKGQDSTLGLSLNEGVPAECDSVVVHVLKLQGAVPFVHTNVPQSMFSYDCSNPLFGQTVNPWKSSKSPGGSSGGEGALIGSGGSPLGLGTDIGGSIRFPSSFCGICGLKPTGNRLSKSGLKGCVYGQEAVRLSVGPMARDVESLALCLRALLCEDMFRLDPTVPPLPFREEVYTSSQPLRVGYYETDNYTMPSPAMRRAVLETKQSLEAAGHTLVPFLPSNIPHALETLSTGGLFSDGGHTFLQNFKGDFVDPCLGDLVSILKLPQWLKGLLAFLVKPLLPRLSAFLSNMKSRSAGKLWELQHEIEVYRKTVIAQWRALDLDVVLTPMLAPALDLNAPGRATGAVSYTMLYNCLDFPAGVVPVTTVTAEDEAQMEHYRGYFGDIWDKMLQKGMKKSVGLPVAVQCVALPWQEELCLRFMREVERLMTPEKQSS
Kind of data set: Inhibition of human FAAH at 10 uM using AAMCA as substrate preincubated for 1 hr followed by substrate addition measured after 30 mins by fluorescence assay relative to control. In short, it runs like this: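 Recombinant human FAAH (C-terminal His-tagged, Sf21), 1 U/well, in 50 mM Tris-HCl, 1 mM EDTA, pH 9, preincubated 1 h at room temperature with 10 μM compound (final). AAMCA added to 20 μM final; fluorescence (ex 360/em 460 nm) read every 3 min for 30 min. Rate by linear regression, no-enzyme background subtracted, normalised to no-inhibitor control.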

pIC50: −log10 of the molar value. Activity calls are given as the source filed them. No cut-off for these calls is given here.

With `O=C(Nc1cccc(-c2ccc(C(F)(F)F)cc2)c1)OCc1ccco1`, the negative logarithm of the IC50 (pIC50) (usually the negative decadic logarithm of the IC50, by convention in mol/L) on Monoglyceride lipase was 4.88. For the same compound, the Activity was 17.8% in the data set on B16-F10 [1], 2.44% in the data set with B16-F10 [2] and 4.33% with B16-F10 [3]. Also, the deltaCT in the data set with B16-F10 [4] came to 11.05; in the data set with B16-F10 [5] it was 10.73; with B16-F10 [6] it was 16.84. Besides, the viability at 48 h, 10 µM in data set [7] worked out at 81.4%. Besides, in the data set with MCF7, the outcome was Active. In addition, in data set [8], the inhibition (as a rule, the change of the read-out against control, counted positive when it falls) was “Active”. In data set [9], the inhibition came to 10%.
